Test results: ChEMBL document CHEMBL1145884, “Synthesis and biological activity of novel 1beta-methylcarbapenems with oxyiminopyrrolidinylamide moiety” (2003)
In brackets after ≈: the same amount, converted by molar mass.

Test system: Pseudomonas aeruginosa
Test: Antibacterial activity against Pseudomonas aeruginosa 1592E
Details: not given
Work on `CCOC(=O)C1CN(C(=O)[C@@H]2C[C@H](SC3=C(C(=O)O)N4C(=O)[C@H]([C@@H](C)O)[C@H]4[C@H]3C)CN2)C/C1=N\O` (stereo partly specified) yielded an MIC of 3.12 µg/mL (≈ 6.12 µM).
Work on `CO/N=C1\CN(C(=O)[C@@H]2C[C@H](SC3=C(C(=O)O)N4C(=O)[C@H]([C@@H](C)O)[C@H]4[C@H]3C)CN2)CC1CN` (stereo partly specified) yielded an MIC of 0.195 µg/mL (≈ 0.405 µM).

Test system: Enterobacter cloacae
Test: Antibacterial activity against Enterobacter cloacae 1321E
Type: functional
Details: not given
How it was run: (§1)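 MIC was determined by agar dilution on Mueller–Hinton medium.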
`CCOC(=O)C1CN(C(=O)[C@@H]2C[C@H](SC3=C(C(=O)O)N4C(=O)[C@H]([C@@H](C)O)[C@H]4[C@H]3C)CN2)C/C1=N\O` (stereo partly specified) gave an MIC of 0.025 µg/mL (≈ 0.049 µM).
Work on `CO/N=C1\CN(C(=O)[C@@H]2C[C@H](SC3=C(C(=O)O)N4C(=O)[C@H]([C@@H](C)O)[C@H]4[C@H]3C)CN2)CC1CN` (stereo partly specified) yielded an MIC of 0.025 µg/mL (≈ 0.0519 µM).

Test system: Streptococcus pyogenes
Test: Antibacterial activity against Streptococcus pyogenes 308A
Type: functional
Details: not given
`CCOC(=O)C1CN(C(=O)[C@@H]2C[C@H](SC3=C(C(=O)O)N4C(=O)[C@H]([C@@H](C)O)[C@H]4[C@H]3C)CN2)C/C1=N\O` (stereo partly specified) gave an MIC of 0.013 µg/mL (≈ 0.0255 µM).
Compound `CO/N=C1\CN(C(=O)[C@@H]2C[C@H](SC3=C(C(=O)O)N4C(=O)[C@H]([C@@H](C)O)[C@H]4[C@H]3C)CN2)CC1CN` (stereo partly specified) has an MIC of 0.004 µg/mL (≈ 0.00831 µM).

Test system: Klebsiella aerogenes
Test: Antibacterial activity against Klebsiella aerogenes 1522E
Type: functional
Details: not given
How it was run: as §1
`CCOC(=O)C1CN(C(=O)[C@@H]2C[C@H](SC3=C(C(=O)O)N4C(=O)[C@H]([C@@H](C)O)[C@H]4[C@H]3C)CN2)C/C1=N\O` (stereo partly specified) gave an MIC of 0.049 µg/mL (≈ 0.096 µM).
`CO/N=C1\CN(C(=O)[C@@H]2C[C@H](SC3=C(C(=O)O)N4C(=O)[C@H]([C@@H](C)O)[C@H]4[C@H]3C)CN2)CC1CN` (stereo partly specified) showed an MIC of 0.098 µg/mL (≈ 0.203 µM).

Test system: Escherichia coli
Test: Antibacterial activity against Escherichia coli 078
Type: functional
Details: not given
How it was run: as §1
Compound `CCOC(=O)C1CN(C(=O)[C@@H]2C[C@H](SC3=C(C(=O)O)N4C(=O)[C@H]([C@@H](C)O)[C@H]4[C@H]3C)CN2)C/C1=N\O` (stereo partly specified) has an MIC of 0.013 µg/mL (≈ 0.0255 µM).
Work on `CO/N=C1\CN(C(=O)[C@@H]2C[C@H](SC3=C(C(=O)O)N4C(=O)[C@H]([C@@H](C)O)[C@H]4[C@H]3C)CN2)CC1CN` (stereo partly specified) yielded an MIC of 0.025 µg/mL (≈ 0.0519 µM).

Test system: Salmonella typhimurium
Test: Antibacterial activity against Salmonella Typhimurium
Type: functional, Salmonella enterica subsp. enterica serovar Typhimurium
Details: Salmonella enterica
How it was run: as §1
`CCOC(=O)C1CN(C(=O)[C@@H]2C[C@H](SC3=C(C(=O)O)N4C(=O)[C@H]([C@@H](C)O)[C@H]4[C@H]3C)CN2)C/C1=N\O` (stereo partly specified) gave an MIC of 0.049 µg/mL (≈ 0.096 µM).
Compound `CO/N=C1\CN(C(=O)[C@@H]2C[C@H](SC3=C(C(=O)O)N4C(=O)[C@H]([C@@H](C)O)[C@H]4[C@H]3C)CN2)CC1CN` (stereo partly specified) has an MIC of 0.098 µg/mL (≈ 0.203 µM).

Test system: Staphylococcus aureus
Test: Antibacterial activity against Staphylococcus aureus 285
Type: functional
Details: not given
In the case of `CCOC(=O)C1CN(C(=O)[C@@H]2C[C@H](SC3=C(C(=O)O)N4C(=O)[C@H]([C@@H](C)O)[C@H]4[C@H]3C)CN2)C/C1=N\O` (stereo partly specified), the MIC is reported as 0.391 µg/mL (≈ 0.766 µM).
Compound `CO/N=C1\CN(C(=O)[C@@H]2C[C@H](SC3=C(C(=O)O)N4C(=O)[C@H]([C@@H](C)O)[C@H]4[C@H]3C)CN2)CC1CN` (stereo partly specified) has an MIC of 0.195 µg/mL (≈ 0.405 µM).

Test system: Staphylococcus aureus
Test: Antibacterial activity against Staphylococcus aureus 503
Type: functional
Details: not given
`CCOC(=O)C1CN(C(=O)[C@@H]2C[C@H](SC3=C(C(=O)O)N4C(=O)[C@H]([C@@H](C)O)[C@H]4[C@H]3C)CN2)C/C1=N\O` (stereo partly specified) gave an MIC of 0.195 µg/mL (≈ 0.382 µM).
Work on `CO/N=C1\CN(C(=O)[C@@H]2C[C@H](SC3=C(C(=O)O)N4C(=O)[C@H]([C@@H](C)O)[C@H]4[C@H]3C)CN2)CC1CN` (stereo partly specified) yielded an MIC of 0.049 µg/mL (≈ 0.102 µM).

Test system: Pseudomonas aeruginosa
Test: Antibacterial activity against Pseudomonas aeruginosa 9027
Type: functional
Details: not given
How it was run: as §1
Work on `CCOC(=O)C1CN(C(=O)[C@@H]2C[C@H](SC3=C(C(=O)O)N4C(=O)[C@H]([C@@H](C)O)[C@H]4[C@H]3C)CN2)C/C1=N\O` (stereo partly specified) yielded an MIC of 6.25 µg/mL (≈ 12.2 µM).
With `CO/N=C1\CN(C(=O)[C@@H]2C[C@H](SC3=C(C(=O)O)N4C(=O)[C@H]([C@@H](C)O)[C@H]4[C@H]3C)CN2)CC1CN` (stereo partly specified) the MIC was 0.391 µg/mL (≈ 0.812 µM).

Test system: Escherichia coli
Test: Antibacterial activity against Escherichia coli 1507E
Type: functional
Details: not given
How it was run: as §1
Work on `CCOC(=O)C1CN(C(=O)[C@@H]2C[C@H](SC3=C(C(=O)O)N4C(=O)[C@H]([C@@H](C)O)[C@H]4[C@H]3C)CN2)C/C1=N\O` (stereo partly specified) yielded an MIC of 0.049 µg/mL (≈ 0.096 µM).
`CO/N=C1\CN(C(=O)[C@@H]2C[C@H](SC3=C(C(=O)O)N4C(=O)[C@H]([C@@H](C)O)[C@H]4[C@H]3C)CN2)CC1CN` (stereo partly specified) gave an MIC of 0.049 µg/mL (≈ 0.102 µM).

Test system: Pseudomonas aeruginosa
Test: Antibacterial activity against Pseudomonas aeruginosa 1771M
Type: functional
Details: not given
How it was run: as §1
Work on `CCOC(=O)C1CN(C(=O)[C@@H]2C[C@H](SC3=C(C(=O)O)N4C(=O)[C@H]([C@@H](C)O)[C@H]4[C@H]3C)CN2)C/C1=N\O` (stereo partly specified) yielded an MIC of 0.391 µg/mL (≈ 0.766 µM).
In the case of `CO/N=C1\CN(C(=O)[C@@H]2C[C@H](SC3=C(C(=O)O)N4C(=O)[C@H]([C@@H](C)O)[C@H]4[C@H]3C)CN2)CC1CN` (stereo partly specified), the MIC is reported as 0.098 µg/mL (≈ 0.203 µM).

Test system: not listed separately
Test: Compound was evaluated for its relative half life of hydrolysis to meropenem by partially purified porcine renal dihydropeptidase-I (DHP-I)
Type: functional
Details: Sus scrofa
For `CCOC(=O)C1CN(C(=O)[C@@H]2C[C@H](SC3=C(C(=O)O)N4C(=O)[C@H]([C@@H](C)O)[C@H]4[C@H]3C)CN2)C/C1=N\O` (stereo partly specified), the relative t1/2 (DHP-I hydrolysis vs meropenem) was 0.26.
With `CO/N=C1\CN(C(=O)[C@@H]2C[C@H](SC3=C(C(=O)O)N4C(=O)[C@H]([C@@H](C)O)[C@H]4[C@H]3C)CN2)CC1CN` (stereo partly specified) the relative t1/2 (DHP-I hydrolysis vs meropenem) was 0.25.

Test system: Staphylococcus aureus
Test: Antibacterial activity against Staphylococcus aureus SG 511
Type: functional
Details: not given
For `CCOC(=O)C1CN(C(=O)[C@@H]2C[C@H](SC3=C(C(=O)O)N4C(=O)[C@H]([C@@H](C)O)[C@H]4[C@H]3C)CN2)C/C1=N\O` (stereo partly specified), the MIC was 0.195 µg/mL (≈ 0.382 µM).
For `CO/N=C1\CN(C(=O)[C@@H]2C[C@H](SC3=C(C(=O)O)N4C(=O)[C@H]([C@@H](C)O)[C@H]4[C@H]3C)CN2)CC1CN` (stereo partly specified), the MIC was 0.098 µg/mL (≈ 0.203 µM).
